In experiment [1] the target is T1, Co-chaperonin GroES (Escherichia coli, UniProt Q7BGE6).
T1 sequence (Q7BGE6 whole entry): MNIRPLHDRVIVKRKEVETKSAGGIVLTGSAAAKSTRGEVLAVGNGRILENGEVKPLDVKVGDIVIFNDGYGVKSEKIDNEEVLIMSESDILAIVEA
As to the kind of experiment: Inhibition of Escherichia coli GroEL/ES assessed as inhibition of native malate dehydrogenase treated after denatured malate dehydrogenase completely refold in presence of NfsB nitroreductase. The method, boiled down: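 Native MDH counter-screen with 10 µg/mL E. coli NfsB nitroreductase added to the initial GroEL/ES-dMDH solution. Compounds are added after the EDTA quench, then incubated 10 min at 37°C with NADH to bioactivate nitrofurans. Compounds in the reporter step span 56 µM to 25 nM (3-fold series).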

Experiment [2] deals with T1, Co-chaperonin GroES. As to the kind of experiment: Inhibition of Escherichia coli GroEL/ES assessed as inhibition of native malate dehydrogenase treated after denatured malate dehydrogenase completely refold. The method, boiled down:
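Counter-screen on native MDH activity: compounds are added only after GroEL/ES has fully refolded the denatured MDH, so the assay flags compounds that act on the MDH reporter reaction itself. IC50 values are averages from at least five replicates. […] DMSO serves as the negative control.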

This passage reports IC50 results from BindingDB's records for doi:10.1016/j.bmc.2020.115710 (Indiana University School of Medicine, 2020).

`O=C(N/N=C/c1ccc([N+](=O)[O-])o1)c1ccccc1`: the IC50 was more than 56 µM at Co-chaperonin GroES [1] and more than 63 µM at Co-chaperonin GroES [2].
In the same order, the values of `O=C(N/N=C/c1ccc([N+](=O)[O-])o1)c1ccc(Cl)s1` are more than 56 µM and more than 63 µM.
On to `O=C(N/N=C/c1ccc([N+](=O)[O-])o1)c1ccc(O)cc1` [NIFUROXAZIDE], for which the concentration for half-maximal inhibition (IC50) at Co-chaperonin GroES [1] was more than 56 µM; on Co-chaperonin GroES [2] it was more than 63 µM.
In the same order, the values of `O=C1CN(/N=C/c2ccc([N+](=O)[O-])o2)C(=O)N1` [MLS000028500] are more than 56 µM and more than 63 µM.
The corresponding values for `O=C(N/N=C/c1ccc([N+](=O)[O-])o1)c1ccncc1` [N-[(E)-(5-nitro-2-furanyl)methylideneamino]-4-pyridinecarboxamide] are more than 56 µM and more than 63 µM.
In the same order, the values of `O=C(N/N=C/c1ccc([N+](=O)[O-])o1)c1cccs1` are more than 56 µM and more than 63 µM.
For the compound `COc1ccc(C(=O)N/N=C/c2ccc([N+](=O)[O-])o2)cc1`, the results for the concentration for half-maximal inhibition (IC50) on Co-chaperonin GroES [1] and on Co-chaperonin GroES [2] were more than 56 µM and more than 63 µM, respectively.
The corresponding values for `CN(C)c1ccc(C(=O)N/N=C/c2ccc([N+](=O)[O-])o2)cc1` are more than 56 µM and more than 63 µM.
